Source: ChEMBL document CHEMBL4145532, “Design and synthesis of new potent N,N-bis(arylalkyl)piperazine derivatives as multidrug resistance (MDR) reversing agents” (Eur J Med Chem, 2018)
Activity calls are given as the source filed them. No cut-off for these calls is given here.

Assays:
Homo sapiens [1] = species on record: Homo sapiens; experiment: Inhibition of P-gp in human K562/Dox cells assessed as potentiation of doxorubicin-induced cytotoxicity by measuring ratio of doxorubicin IC50 to doxorubicin IC50 in presence of test compound at 0.1 uM after 72 hrs by MTT assay; type: cell-based
Procedure, shortened: (§1)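 K562/DOX cells were exposed 72 h to doxorubicin (0.0001–100 μM) with or without modulator at 0.1, 1.0 or 3.0 μM, then read by MTT at 570 nm. Reversal fold is doxorubicin IC50 without modulator divided by IC50 with modulator. Quadruplicate cultures, at least three determinations.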

Homo sapiens [2] = species on record: Homo sapiens; experiment: Inhibition of P-gp in human K562/Dox cells assessed as increase in Rh-123 accumulation at 1 uM preincubated for 15 mins followed by Rh-123 addition measured after 30 to 60 mins by FACS analysis; type: cell-based
Procedure, shortened: (§2)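 Cells (K562/DOX or parental K562) got modulator at 1.0 μM, with 15 min pre-exposure, then were loaded with 5.0 μM rhodamine-123 for 30 min at 37 °C in 5% CO2. After washing, cells sat in Rh-123-free medium with or without modulator for 30 or 60 min efflux. Cells were washed in ice-cold PBS and read by flow cytometry (≥20,000 gated events). MFI ratio is median fluorescence of treated over untreated control.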

Homo sapiens [3] = species on record: Homo sapiens; experiment: (§3) Inhibition of P-gp in human K562/Dox cells assessed as reduction in Rh-123 efflux by measuring mean fluorescence intensity at 1 uM preincubated for 15 mins followed by Rh-123 addition for 30 mins and subsequent replacement in Rh-123 free medium measured after 30 mins by FACS analysis; type: cell-based
Procedure, shortened: (§4)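 K562/DOX cells pretreated with modulator (1.0 μM) 15 min before loading with 5.0 μM rhodamine 123 for 30 min at 37 °C, 5% CO2. Washed, then held in Rhd 123-free medium with or without modulator for 30 or 60 min. Cells washed in ice-cold PBS and analysed by flow cytometry (≥20,000 gated events). MFI ratio = median fluorescence of treated/untreated control. Mean ± SE, three independent experiments.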

[4] = Cytotoxicity against human K562/Dox cells at 0.1 to 3 uM after 72 hrs by MTT assay; type: cell-based
Procedure, shortened: (§5)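 Compounds were given alone at 0.1, 1.0 and 3.0 μM to parental K562 and to P-gp-overexpressing K562/DOX cells. Exponential-phase cells were seeded at 10^4 cells/well and kept 72 h at 37 °C in 5% CO2. MTT was then added for 3 h, formazan was dissolved in acidified isopropanol, and absorbance was read at 570 nm.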

K562 [5] = experiment: Potentiation of doxorubicin-induced cytotoxicity against human K562 cells at 0.1 to 3 uM after 72 hrs by MTT assay; type: functional, cell-based
Procedure, shortened: (§6)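 Doxorubicin (0.0001–100 μM) was tested alone or combined with modulator at 0.1, 1.0 or 3.0 μM on K562/DOX or parental K562 cells, seeded at 10^4 cells/well. Plates ran 72 h at 37 °C in 5% CO2, followed by 3 h MTT, acidified isopropanol and A570. Doxorubicin IC50 was taken as mean ± SE of at least three determinations with quadruplicate cultures.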

K562 [6] = experiment: Inhibition of Rh-123 efflux in human K562 cells at 1 uM preincubated for 15 mins followed by Rh-123 addition for 30 mins and subsequent replacement in Rh-123 free medium measured after 30 to 60 mins by FACS analysis; type: functional, cell-based; procedure, shortened: as §2
K562 [7] = experiment: Potentiation of doxorubicin-induced cytotoxicity against human K562 cells at 1 uM after 72 hrs by MTT assay; type: functional, cell-based; procedure, shortened: as §6
Homo sapiens [8] = species on record: Homo sapiens; experiment: Inhibition of P-gp in human K562/Dox cells assessed as potentiation of doxorubicin-induced cytotoxicity by measuring ratio of doxorubicin IC50 to doxorubicin IC50 in presence of test compound at 3 uM after 72 hrs by MTT assay; type: cell-based; procedure, shortened: as §1
K562 [9] = experiment: Induction of Rh-123 accumulation in human K562 cells at 1 uM preincubated for 15 mins followed by Rh-123 addition and measured after 30 mins by FACS analysis; type: functional, cell-based; procedure, shortened: as §2
K562 [10] = experiment: Cytotoxicity against human K562 cells at 0.1 to 3 uM after 72 hrs by MTT assay; type: cell-based; conditions: k562, 72 h; procedure, shortened: as §5
[11] = Half life in Sprague-Dawley rat plasma up to 1 uM by LC-MS/MS analysis; type: ADME, cell-free
Procedure, shortened: (§7)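 Analyte at 1 μM was placed in PBS, pooled human plasma (healthy male volunteers) or Sprague-Dawley male rat plasma. Samples were incubated at 37 °C for 0, 30, 60 and 120 min in triplicate. Internal standard was added, samples were centrifuged, and supernatants were dried and redissolved in 10 mM formic acid water:acetonitrile 80:20. Quantitation was by LC-MS/MS, positive ESI, MRM. Plasma hydrolytic activity was checked with ketoprofen ethyl ester or enalapril.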

[12] = Half life in human plasma up to 1 uM by LC-MS/MS analysis; type: ADME, cell-free; procedure, shortened: as §7
Homo sapiens [13] = species on record: Homo sapiens; experiment: Inhibition of P-gp in human K562/Dox cells assessed as potentiation of doxorubicin-induced cytotoxicity by measuring ratio of doxorubicin IC50 to doxorubicin IC50 in presence of test compound at 1 uM after 72 hrs by MTT assay; type: cell-based; procedure, shortened: as §1
[14] = Half life in PBS up to 1 uM by LC-MS/MS analysis; type: physicochemical; procedure, shortened: as §7
Homo sapiens [15] = species on record: Homo sapiens; experiment: (§8) Inhibition of P-gp in human K562/Dox cells assessed as reduction in Rh-123 efflux by measuring mean fluorescence intensity at 1 uM preincubated for 15 mins followed by Rh-123 addition for 30 mins and subsequent replacement in Rh-123 free medium measured after 60 mins by FACS analysis; type: cell-based; procedure, shortened: as §4
Homo sapiens [16] = species on record: Homo sapiens; experiment: (§9) Inhibition of P-gp in human K562/Dox cells assessed as potentiation of doxorubicin-induced cytotoxicity after 72 hrs by MTT assay; type: cell-based; procedure, shortened: as §6
Homo sapiens [17] = species on record: Homo sapiens; experiment: as §8, with “measuring increase in” for “measuring”, “analysis relative to control” for “analysis”; type: cell-based; procedure, shortened: as §2
[18] = Cytotoxicity against human K562/Dox cells at 3 uM after 72 hrs by MTT assay relative to control; type: cell-based; procedure, shortened: as §5
Homo sapiens [19] = species on record: Homo sapiens; experiment: as §3, with “measuring increase in” for “measuring”, “analysis relative to control” for “analysis”; type: cell-based; procedure, shortened: as §2
[20] = as §9; type: cell-based; conditions: K562, 72 h; procedure, shortened: as §6

SMILES	Ratio IC50 (Homo sapiens [1])	P-gp inhibition activity call (increase in Rh-123 accumulation) (Homo sapiens [2])	Flu intensity (Homo sapiens [3])	Activity [4]	Activity (K562 [5])	inhibition (K562 [6])	Activity (K562 [7])	Ratio IC50 (Homo sapiens [8])	Activity (K562 [9])	Activity (K562 [10])	half-life [11] [h]	half-life [12] [h]	Ratio IC50 (Homo sapiens [13])	half-life [14] [h]	Flu intensity (Homo sapiens [15])	inhibition (Homo sapiens [16])	fold change (FC) (Homo sapiens [17])	Activity [18]	fold change (FC) (Homo sapiens [19])	EC50 [20] [nM]
COc1cc(/C=C/CN2CCN(Cc3c4ccccc4cc4ccccc34)CC2)cc(OC)c1OC	1.7	Active	7.5	Non-Toxic	inactive	inactive	inactive	22	inactive	Non-Toxic	> 4	> 4	8.8	> 4	2.4	Dose-dependent effect	–	–	–	–
CCOC(=O)C(C)c1cccc(C(=O)c2ccccc2)c1 (stereo not drawn)	–	–	–	–	–	–	–	–	–	–	–	1.83	–	–	–	–	–	–	–	–
COc1ccc(C(CCCN2CCN(CCOc3cc(OC)c(OC)c(OC)c3)CC2)c2ccc(OC)cc2)cc1	2.4	Active	5.5	Non-Toxic	inactive	inactive	inactive	8.8	inactive	Non-Toxic	> 4	> 4	4.5	> 4	1.4	Dose-dependent effect	–	–	–	–
COc1ccc(C(CCCN2CCN(Cc3cc(OC)c(OC)c(OC)c3)CC2)c2ccc(OC)cc2)cc1	1.2	Active	30	–	inactive	inactive	inactive	73.3	inactive	Non-Toxic	> 4	> 4	10.5	> 4	11.1	Dose-dependent effect	10	<= 30%	30	1900
CCOC(=O)[C@H](CCc1ccccc1)N[C@@H](C)C(=O)N1CCC[C@H]1C(=O)O	–	–	–	–	–	–	–	–	–	–	0.417	–	–	–	–	–	–	–	–	–
COc1cc2c(cc1OC)CN(CCc1ccc(NC(=O)c3cc(OC)c(OC)cc3NC(=O)c3cnc4ccccc4c3)cc1)CC2	–	–	–	–	–	–	–	–	–	–	–	–	31.4	–	–	–	–	–	–	–
COc1ccc(C(CCCN2CCN(C/C=C/c3cc(OC)c(OC)c(OC)c3)CC2)c2ccc(OC)cc2)cc1	1.9	Active	108	Non-Toxic	inactive	inactive	inactive	44	inactive	Non-Toxic	> 4	> 4	12.9	> 4	49.9	Dose-dependent effect	50	–	100	2700
